Rows were chosen to be rich in hits. Some 4.1% of all compounds tested hit in one or more screens of this group.
KCNQ1 act = human KCNQ1 channel potentiation or activation; AID 2648; CHO-K1 KCNQ1, thallium flux FluxOR fluorescence; active compounds read high; hit rate 0.35% among 310,000; B-score at 10 µM;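 active = fluorescence ratio B-score, a plate-corrected score, at least three library SD, with initial intensity B-score within 5 SD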
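assay system = CHO-K1 cells stably expressing KCNQ1 | medium = assay buffer, equal DMSO in all wells | timing = 37 °C overnight plating, 90-min dark dye load, 20-min compound pretreatment | measured by = kinetic FluxOR thallium fluorescence, 10-s 1-Hz baseline, 110-s post-stimulus read | measure = fluorescence change relative to baseline, converted to B score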
KCNQ1 inh = human KCNQ1 channel inhibition; P51787; CHO-K1 KCNQ1, FluxOR thallium flux fluorescence; active compounds read high; B-score at 10 µM; hit rate 1.3% among 310,000; AID 2642;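 active = compounds whose thallium flux B-score, printed positive for inhibition, exceeds three library SD while starting fluorescence stays within three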;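 also: channel opened by potassium depolarization with thallium stimulus after 20 min compound exposure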
KCNK9 block = inhibitors of human KCNK9 two-pore domain potassium channel | HEK293 KCNK9, FluxOR thallium flux fluorescence; active compounds read low | AID 488922 | hit rate 1.2% among 310,000 | B-score at 10 µM | Q9NPC2;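 active = ratio B-score over 3 SD below the library mean, with starting fluorescence within 5 SD of its mean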;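 also: negative B-score means less thallium flux so channel inhibition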
Target sequence (Q9NPC2 whole entry, looked up, the tested form may be a part): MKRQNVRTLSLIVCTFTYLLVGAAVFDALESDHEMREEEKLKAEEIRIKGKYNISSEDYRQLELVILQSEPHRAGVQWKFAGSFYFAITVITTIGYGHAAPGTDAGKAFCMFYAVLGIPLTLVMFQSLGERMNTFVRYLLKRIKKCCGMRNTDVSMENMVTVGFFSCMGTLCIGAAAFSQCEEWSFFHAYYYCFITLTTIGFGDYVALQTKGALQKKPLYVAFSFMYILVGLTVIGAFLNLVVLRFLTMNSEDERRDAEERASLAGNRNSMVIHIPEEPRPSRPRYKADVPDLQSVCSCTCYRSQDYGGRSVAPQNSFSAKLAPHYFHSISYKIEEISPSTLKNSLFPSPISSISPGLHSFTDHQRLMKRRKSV
KCNK3 block = human KCNK3 channel inhibition, primary screen; CHO-KCNK3 thallium flux, FluxOR fluorescence; active compounds read low; hit rate 0.84% among 340,000; O14649; B-score at 10 µM; AID 602410;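 active = B-score under library mean minus 4 SD, starting fluorescence ratio at most library mean plus 5 SD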;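 also: more negative B-score means stronger inhibition of thallium flux through KCNK3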
Target sequence (O14649 whole entry, looked up): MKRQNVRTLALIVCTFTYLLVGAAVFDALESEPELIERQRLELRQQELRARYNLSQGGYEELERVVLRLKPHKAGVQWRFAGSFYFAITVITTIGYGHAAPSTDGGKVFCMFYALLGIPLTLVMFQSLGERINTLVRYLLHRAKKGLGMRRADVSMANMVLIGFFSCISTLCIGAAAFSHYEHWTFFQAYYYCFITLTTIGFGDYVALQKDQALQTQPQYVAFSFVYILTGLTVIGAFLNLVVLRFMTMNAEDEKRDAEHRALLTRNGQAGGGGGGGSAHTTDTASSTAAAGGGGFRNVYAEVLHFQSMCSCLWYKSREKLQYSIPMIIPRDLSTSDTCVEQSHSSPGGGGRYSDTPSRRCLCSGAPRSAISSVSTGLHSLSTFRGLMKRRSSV
Cl transport mod = KCC2 (human) Cl- transport modulation | Q9H2X9 | KCC2 cells, thallium flux FluoZin-2 fluorescence | B-score of Tl+ flux slope (higher = more flux/activation; lower = inhibition) at 10 µM | hit rate 2.2% among 190,000 | AID 1456;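 active = thallium flux slope and its plate-corrected score both differing from the plate sample mean at a set confidence after two filtering rounds, in either direction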;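 also: slope of fluorescence scaled to starting intensity during 10 to 20 s after thallium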
hERG rescue = shields human hERG channel from block by proarrhythmic agents | hit rate 0.51% among 310,000 | AID 1511 | CHO-hERG, FluxOR thallium flux, dofetilide IC70 present | Q12809 | activation (rescue from dofetilide block), less the hit threshold, % at 10 µM;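 active = activation above the mean of controls blocked by dofetilide plus 5 SD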;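 also: thallium influx through hERG after potassium depolarization seen as dye fluorescence rise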
KCC2 sec1 = confirmation of human KCC2 transport modulators | shares compounds with Cl transport mod | HEK293-KCC2, thallium flux, FluoZin2 fluorescence; active compounds read high | normalised thallium flux (F/F0 slope) at 10 µM | hit rate 15% among 3,700 | AID 1713;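 active = thallium flux slope above the same plate's solvent-only control mean plus 3 SD; inconclusive = the two replicate wells disagree; inactive = no significant difference from solvent-only control wells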
KCC2 bumet counter = thallium flux despite bumetanide block in KCC2 cells, secondary assay 3 | shares compounds with Cl transport mod | hit rate 49% among 3,700 | normalized thallium flux at 10 µM | AID 1714 | HEK293-KCC2 + bumetanide/ouabain, thallium flux FluoZin2; active compounds read high;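 active = thallium entry rate above the same plate's blocked-transporter control wells by more than 3 SD; inconclusive = the two repeat wells disagree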;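 also: raw slope of fluorescence over initial fluorescence between 10 and 20 s after thallium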
KCC2 secondary2 = confirmation of human KCC2 transport modulators | shares compounds with Cl transport mod | HEK293-KCC2, thallium flux FluoZin2 fluorescence; actives lie on both sides; F/F0 rise rate, 10–20 s post-thallium | normalized thallium flux at 10 µM | hit rate 23% among 3,700 | AID 1715;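 active = thallium flux slope more than 3 SD above or below the plate's solvent-only control mean, mostly below; inconclusive = the two repeat wells disagreed; inactive = no significant shift from solvent-only controls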
HEK293 Tl flux = acts in parental HEK cells, KCC2 counter-screen | shares compounds with Cl transport mod | HEK293 parental cells, thallium flux FluoZin2, ouabain; baseline-ratio fluorescence slope, 10–20 s after thallium | thallium flux rate (normalised fluorescence) at 10 µM | hit rate 46% among 3,700;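 active = thallium flux rate significantly above the same plate's solvent-only control wells, beyond their mean plus 3 SD; inconclusive = the two replicate wells gave conflicting results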
KCC2 retest ouab = KCC2 (human) modulation, ouabain retest | shares compounds with Cl transport mod | HEK293-KCC2, thallium flux FluoZin2 fluorescence; bidirectional: low = inhibitor, high = activator | raw Tl+ flux slope (below DMSO = inhibition, above = activation) at 10 µM | hit rate 48% among 3,700 | AID 1717;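 active = thallium flux slope beyond 3 SD from same-plate DMSO control mean in most replicates, usually higher, sometimes lower; inconclusive = repeat tests gave conflicting results; inactive = no significant difference from controls in most replicates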;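 also: slope of initial-normalized fluorescence between seconds 10 and 20 after thallium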
HEK293 Tl flux2 = acts in parental HEK cells, second KCC2 counter-screen. shares compounds with Cl transport mod. HEK293 parental, thallium flux FluoZin-2 fluorescence slope. thallium flux slope at 10 µM. hit rate 33% among 3,700;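 active = thallium flux slope above the same plate's solvent-control mean plus 3 SD in both duplicate wells; inconclusive = duplicate wells that disagreed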;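 also: run without ouabain in cells lacking the KCC2 cotransporter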
Hits are given with their value; n = inactive; u = inconclusive; x = no result given.

SMILES	KCNQ1 act	KCNQ1 inh	KCNK9 block	KCNK3 block	Cl transport mod	hERG rescue	KCC2 sec1	KCC2 bumet counter	KCC2 secondary2	HEK293 Tl flux	KCC2 retest ouab	HEK293 Tl flux2
Cc1ccc(NC(=S)N/N=C/c2ccc([N+](=O)[O-])s2)cc1	n	n	n	n	15	n	0.014	0.047	n	u	0.041	0.02
COc1ccc(S(=O)(=O)Nc2c(C)nn(C)c2C)cc1Br	x	x	x	n	x	x	x	x	x	x	x	x
CCC1(c2ccccc2)NC(=S)N(c2ccc(C)cc2)N1 (configuration not stated)	52	n	n	n	78	75	0.031	0.1	0.073	0.093	0.092	0.091
COc1ccc(N(CCCN2C(=O)c3cccc4cccc(c34)C2=O)C(=O)c2cccs2)cc1	n	n	n	n	n	n	x	x	x	x	x	x
O=c1c2ccccc2[nH]c(=S)n1Cc1cccs1	n	n	n	n	26	n	u	0.048	n	0.017	0.041	0.012
CCC(=O)Nc1cc2c3c(c1)CCN3C(=O)CC2	n	n	n	n	x	n	x	x	x	x	x	x
Cc1n[nH]c(=O)c2c(NC(=O)CSc3nncn3C(C)C)oc(C)c12	x	x	x	n	x	x	x	x	x	x	x	x
Cn1c(SCC(=O)Nc2cccnc2Cl)nc2ccccc21	x	x	x	n	x	x	x	x	x	x	x	x
S=c1nc(C2CCCCC2)n(-c2ccccc2)[nH]1	40	n	n	n	126	11.4	0.0546	0.139	0.0479	0.0782	0.112	0.0308
N#Cc1ccsc1NC(=O)c1ccc(Cl)c([N+](=O)[O-])c1	n	7	n	n	-5.3	n	n	n	0.022	n	u	n
O=C(NNC1=C(C(=O)C(F)(F)F)CCC1)c1ccc(Br)cc1	n	n	n	n	11	n	n	0.024	n	0.015	u	0.012
Cc1nc(SC2CC(=O)N(c3ccccc3)C2=O)nc2c1CCCC2 (configuration not stated)	n	n	n	n	x	n	n	n	0.026	u	0.016	n
CSc1nc2sc3c(c2c(=O)n1C1CCCCC1)CCN(C)C3	n	n	n	n	n	n	n	n	n	n	n	n
O=C(C1CC(c2ccc(F)cc2)=NO1)N1CCN(Cc2ccccc2)CC1 (configuration not stated)	n	n	n	n	x	n	x	x	x	x	x	x
O=C(Nc1nc2c(s1)CN(Cc1ccccc1)CC2)c1cccc(S(=O)(=O)N2CCc3ccccc32)c1	n	n	n	n	3.4	n	0.0045	0.0015	0.021	0.0051	0.013	0.0079
Cc1nn(-c2ccccc2)c2nc(C(Cl)(Cl)Cl)[nH]c(=O)c12	12	n	n	n	91	n	n	0.071	u	0.064	0.065	0.05
Cc1nn(-c2ccccc2)c(C)c1/C=N/NC(=O)c1cc(C2CC2)[nH]n1	n	n	n	n	x	n	n	n	n	n	0.015	n
CC(C)N(CCNC(=O)c1nn(Cc2ccccc2)c(=O)c2ccccc12)C(C)C	n	n	n	n	x	n	x	x	x	x	x	x
COc1ccc(CCNC(=O)c2c(-c3ccccc3Cl)noc2C)cc1	n	n	n	n	n	n	x	x	x	x	x	x
CCOc1cc(N2CCOCC2)c(OCC)cc1NC(=O)Cc1ccc(OC)c(OC)c1	n	n	n	n	-4.7	n	n	n	n	n	n	n
COC(=O)[C@]1(Cc2ccccc2)N[C@H](c2ccc(-c3ccc(F)cc3)cc2)[C@@H]2C(=O)N(C)C(=O)[C@@H]21	n	n	n	n	x	n	x	x	x	x	x	x
CC(N)C(=O)NC(CO)C(O)C(N)C=O (configuration not stated)	x	x	x	n	x	x	x	x	x	x	x	x
CCOC(=O)C1(CCOC)CCN(C/C=C/c2ccccc2OC)CC1	n	n	n	n	x	n	x	x	x	x	x	x
COn1c(=O)c(-c2ccc(C)cc2)[n+]([O-])c2ccccc21	n	n	n	n	x	n	x	x	x	x	x	x
O=C(Nc1ccc(Cl)c(Cl)c1)Nc1ccccc1C(=O)O	n	n	n	n	-4.5	n	n	u	0.024	n	n	n
SMILES	KCNQ1 act	KCNQ1 inh	KCNK9 block	KCNK3 block	Cl transport mod	hERG rescue	KCC2 sec1	KCC2 bumet counter	KCC2 secondary2	HEK293 Tl flux	KCC2 retest ouab	HEK293 Tl flux2
CC(CNC(=O)CN(C)CC(=O)Nc1ccccc1Br)c1ccccc1 (configuration not stated)	x	x	x	n	x	x	x	x	x	x	x	x
CCSc1nc2c(c(=O)[nH]c(=O)n2C)n1C/C=C(/C)Cl	x	x	x	n	7	x	n	n	n	n	n	n
Cc1ccc(C)c2sc(NC(=O)c3nc4ccccc4s3)nc12	25	n	n	n	60	8.9	0.014	0.033	n	0.059	0.036	0.015
NC(=N\N=CCc1ccccc1)/C(N)=N/N=CCc1ccccc1	x	x	x	n	x	x	x	x	x	x	x	x
O=C(/C=C/c1ccccc1)CC(=O)c1ccccc1	x	x	x	n	x	x	x	x	x	x	x	x
CCN(CC)CCn1c(=S)[nH]c2ccc(Cl)cc2c1=O	n	n	n	n	24.7	n	n	0.0173	n	u	0.03	n
COCCNC(=S)Nc1ccccc1[N+](=O)[O-]	n	n	n	n	n	n	x	x	x	x	x	x
N#C/C(=C\c1ccc(O)c(O)c1)C(=O)NCCCc1ccccc1	n	n	n	n	n	n	n	n	n	n	u	n
O=C(NCC1CCCN(C(=O)c2cccnc2)C1)c1ccc(-c2ccccc2)cc1 (configuration not stated)	n	n	n	n	-7.6	n	n	n	0.027	n	0.016	n
CCn1c(=O)c2cc(C(=O)N(C)c3cc(C)ccc3OC)sc2c2ccccc21	n	n	-15	n	-3	n	n	u	n	0.0056	n	u
O=C(O)C(C(O)c1ccc([N+](=O)[O-])cc1)[n+]1ccccc1 (configuration not stated)	n	n	n	n	x	n	x	x	x	x	x	x
CCCCCCCCc1nc(SC(C)C(=O)O)n[nH]1 (configuration not stated)	n	n	n	n	n	n	x	x	x	x	x	x
COc1cccc(/C=N/N2C(=O)CSC2=S)c1O	n	n	n	n	3.5	n	0.013	0.016	n	0.01	u	u

Compound activity deposited in PubChem by several laboratories.
